# Bioassay records deposited in PubChem by several laboratories.
# HCT116 PTEN-null = growth suppressors of cells with PTEN tumor suppressor deletion; AID 827; HCT116 PTEN-null viability, CellTiter-Glo, 60 h; hits give low values; 140,000 compounds, 1.2% hits; viability, % at 10 µM;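 active = viability at or below a set limit, 4 SD under the median of all tested compounds, cut at about 3.7% in these data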;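 also: PTEN knockout HCT116 line with beta catenin targeted HCT116 as companion control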
# L major viab = inhibitors of Leishmania major promastigote growth; 200,000 compounds, 9% hits; Leishmania major promastigotes, resazurin fluorescence viability; inhibition, % at 10 µM; in the data active = inhibition above about 50%;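 also: promastigotes grown with compound for 44 hours at 28 °C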
# PMI act satM6P = activators of human phosphomannose isomerase at near-saturating mannose 6-phosphate | P34949 | coupled PMI enzyme assay, resazurin fluorescence, 20 min; hits give high values; 1 = untreated enzyme, 0 = substrate-free blank | activation factor at 20 µM | 190,000 compounds, 0.34% hits;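 active = activation factor of 2 or more at 20 µM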
# Target sequence (P34949 whole entry, looked up): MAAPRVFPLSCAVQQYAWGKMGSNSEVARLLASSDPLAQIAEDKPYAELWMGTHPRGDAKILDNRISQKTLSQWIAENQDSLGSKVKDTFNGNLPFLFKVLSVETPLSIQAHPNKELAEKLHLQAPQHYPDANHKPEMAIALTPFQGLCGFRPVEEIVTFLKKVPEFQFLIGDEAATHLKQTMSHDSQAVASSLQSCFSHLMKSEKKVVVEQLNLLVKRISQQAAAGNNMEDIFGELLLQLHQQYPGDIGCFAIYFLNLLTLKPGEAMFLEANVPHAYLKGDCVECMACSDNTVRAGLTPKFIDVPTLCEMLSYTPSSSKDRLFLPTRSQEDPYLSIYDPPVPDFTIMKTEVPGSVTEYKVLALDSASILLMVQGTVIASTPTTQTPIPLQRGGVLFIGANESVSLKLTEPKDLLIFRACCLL
#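 Material: human phosphomannose isomerase with PGI, G6PDH, diaphorase coupling enzymes / Reagent: Man-6-P substrate 1.0 mM / Dosing: single compound dose of 20 µM, 1% DMSO final / Incubation: enzyme reaction with compound 20 min at room temperature / Signal: resorufin fluorescence (Ex 544/Em 590 nm) from resazurin via diaphorase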
# PMI act = phosphomannose isomerase (human) activation; purified human PMI, coupled resazurin fluorescence, 20 min; hits give high values; 1 = vehicle control, 0 substrate-free wells; P34949; 190,000 compounds, 0.005% hits; activation factor at 20 µM; AID 1214;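 active = activation factor of 2 or more at 20 µM, relative to plate controls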
# HCT116 bCat-KO = beta-catenin-lacking colon tumor cell growth suppression | HCT116 beta-catenin knockout viability, CellTiter-Glo, 60 h; hits give low values | viability, % at 10 µM | AID 818 | 140,000 compounds, 1.5% hits;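 active = viability at or under a set limit, the compound median less 4 SD, cut at about 6% in these data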;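 also: 0% = Hyamine 1622 control at 20 µM and 100% = untreated cell control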
# Active calls of the source: *; . = no result shown. Most compounds without a hit are left out; they make up all but 9.6% or so of the library.
SMILES,HCT116 PTEN-null,L major viab,PMI act satM6P,PMI act,HCT116 bCat-KO
Cc1cc(=O)oc2cc(OCc3ccc(C(=O)N4CCN(c5ccccc5)CC4)cc3)ccc12,82,65*,0.9,0.9,84
Cc1c(NC(=O)C(C)OC(=O)CCc2ccccc2)c(=O)n(-c2ccccc2)n1C (configuration not stated),.,54*,1.1,1.1,.
CCCSc1nc(C)cc(C)c1S(=O)(=O)c1ccccc1C,79,94*,0.9,0.9,84
Cn1c(CCNC(=O)c2cccs2)nnc1SCC(=O)Nc1nc(-c2ccccc2)cs1,91,1,1.1,1,97
CCOC(=O)c1cnc2sc3c(n2c1=O)CCCC3,22,100*,0.8,0.9,27
Cc1nc([N+](=O)[O-])c(Br)n1CC(=O)c1cccc([N+](=O)[O-])c1,.,86*,1,1.2,.
CCOC(=O)C1(CCOc2ccccc2)CCN(Cc2cccc3c2OCO3)CC1,.,91*,1,0.9,.
Cc1cc(C)cc(N(C(=O)c2nsc(Cl)c2Cl)C(C(=O)NC2CCCC2)c2ccc(O)cc2)c1 (configuration not stated),42,71*,0.9,0.8,47
CC[n+]1ccc(/C=C2\Sc3ccccc3N2CCCS(=O)(=O)[O-])c2ccccc21,.,5,0.9,0.9,.
Cc1ccc2c(c1)cc(CN(Cc1cccnc1)C(=O)c1ccccc1)c1nnnn12,.,48,.,.,.
CCCCCC(=O)NC(=S)Nc1ccc(Cl)cn1,98,39,1,1,105
COc1cc(OC)c(-c2nn3c(C4CCCCC4)nnc3s2)cc1OC,62,56*,0.9,0.9,71
Cc1c(C(=O)NN2CCCCC2)nn(-c2ccc(Cl)cc2Cl)c1-c1ccc(I)cc1,.,.,0.9,0.9,.
O=C(NCc1ccccn1)C(=O)Nc1nc(C23CC4CC(CC(C4)C2)C3)cs1,.,68*,0.8,0.8,.
O=C(CCn1c(=S)oc2ccccc21)N1CCCCC1,.,-2,1.1,1.1,.
COc1ccc(C(C(=O)NC(C)(C)C)N(Cc2ccccc2)C(=O)CCC(=O)Nc2cc(C)on2)cc1 (configuration not stated),.,95*,1,0.9,.
CCCCN(CC)Cc1ccc(CNC(=O)Nc2ccc(Cl)cc2)o1,.,98*,1,1.1,.
Cc1[nH]c2ccccc2c1/C=N/Nc1nc(N2CCCCC2)nc(N2CCCCC2)n1,81,77*,0.8,0.7,78
[O-][n+]1c2c(c3c4non(O)c4ccc31)CCCC2,98,-7,0.8,0.8,91
O=C(NC1(C(F)(F)F)NC(=O)N(c2ccccc2)C1=O)c1cccs1 (configuration not stated),88,57*,0.9,0.9,94
Cc1onc(-c2ccccc2Cl)c1C(=O)OCC(=O)c1c(N)n(C)c(=O)n(C)c1=O,.,41,0.9,0.9,.
COc1ccc(Cc2noc(CN(C)CC(O)c3ccccc3)n2)cc1OC (configuration not stated),.,-1,1,1.1,.
CCCCc1ccc(C2C3=C(CC(C)(C)CC3=O)NC3=C2C(=O)c2ccccc23)cc1 (configuration not stated),24,99*,0.9,0.8,37
Oc1c(Cl)cc(Cl)cc1Sc1cc(Cl)cc(Cl)c1O,4,-9,1.2,1.1,4.0*
CCOc1ccc(-c2nn(-c3ccccc3)cc2/C=C2\SC(N)=NC2=O)cc1C,0.7*,7,0.9,1,1.1*
SMILES,HCT116 PTEN-null,L major viab,PMI act satM6P,PMI act,HCT116 bCat-KO
CC(=O)c1ccc(OCCn2cnc3ccccc32)cc1,91,51*,0.9,1,85
Fc1ccccc1CSCc1nc2ccccc2[nH]1,.,10,1.1,1,.
COc1ccc(-c2noc(CCC(=O)NCCc3cccc(C)c3)n2)cc1,.,15,0.9,0.9,.
O=C(NCc1ccc(Cl)cc1)c1cccc(NC(=O)c2ccccc2)c1,63,55*,1,0.9,64
COC(=O)c1c(N)n(CCCN2CCOCC2)c2nc3ccccc3nc12,81,10,0.8,0.9,76
Cc1cc(C)c(C#N)c(SCC(=O)NC(C)(C)C)n1,99,-5,1,1.1,103
Cc1ccc(CNC(=O)CCc2nnc(Cc3ccc(-c4ccccc4)cc3)o2)o1,.,-6,1.1,1.1,.
COc1ccc(COc2cc(-c3cccc(OC)c3)nc3ccc(NC(=O)c4ccc(N(C)C)cc4)cc23)cc1,30,84*,1,1.1,36
Cc1ccc(-c2nnn3c2nc(NCCc2ccc(S(N)(=O)=O)cc2)c2ccccc23)cc1,77,73*,1.1,1.1,88
CCOC(=O)c1c(-c2ccccc2)oc2cc(CN(C)C)c(O)c(CN(C)C)c12,.,100*,.,.,.
